Results reported in ChEMBL document CHEMBL3627646, “Synthesis and biological activity of amino acid derivatives of avarone and its model compound” (Bioorg Med Chem, 2015).
Converted amounts (≈) assume the structure as drawn.

Tests used:
Clostridium sporogenes = assay: Antibacterial activity against Clostridium sporogenes ATCC 19404 after 24 hrs by microbroth double dilution method; type: functional; details: ATCC 19404, 24 h
In short: (§1)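 Microbroth double dilution in Mueller Hinton broth; compound stock 10 mg/mL in DMSO serially halved across rows. Wells inoculated with 10 μL culture at 10^6 cells/mL, incubated 37 °C for 24 h. Amikacin row as positive control, DMSO row as negative control. MIC taken as lowest concentration inhibiting bacterial growth.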

Proteus hauseri = assay: Antibacterial activity against Proteus hauseri ATCC 13315 after 24 hrs by microbroth double dilution method; type: functional; details: ATCC 13315, 24 h; in short: as §1
MDA-MB-453 = assay: Cytotoxicity against human MDA-MB-453 cells assessed as cell survival after 72 hrs by MTT assay; type: functional, cell-based; details: MDA-MB-453, 72 h
In short: (§2)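 Cells seeded (HeLa 2000, MDA-MB-453 3000, others 5000 per well), treated 24 h later (K562 after 2 h). Five double-diluted final concentrations, 200–12.5 μM, from 10 mM DMSO stocks, in RPMI-1640 with 10% FBS, pH 7.2, 72 h. MTT 4 h at 37 °C, SDS added, A570 read next day. Survival relative to medium control; IC50 from survival curves; triplicate; cisplatin positive control.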

Candida albicans = assay: Antifungal activity against Candida albicans ATCC 10231 after 24 hrs by microbroth double dilution method; type: functional; details: ATCC 10231, 24 h
Salmonella enterica = assay: Antibacterial activity against Salmonella enterica ATCC 13076 after 24 hrs by microbroth double dilution method; type: functional; details: ATCC 13076, 24 h; in short: as §1
Aspergillus brasiliensis = assay: Antifungal activity against Aspergillus brasiliensis ATCC 16404 after 24 hrs by microbroth double dilution method; type: functional; details: ATCC 16404, 24 h
[1] = Cytotoxicity against human Fem-X cells assessed as cell survival after 72 hrs by MTT assay; type: functional, cell-based; in short: as §2
Escherichia coli = assay: Antibacterial activity against Escherichia coli ATCC 25922 after 24 hrs by microbroth double dilution method; type: functional; details: ATCC 25922, 24 h; in short: as §1
HeLa = assay: Cytotoxicity against human HeLa cells assessed as cell survival after 72 hrs by MTT assay; type: functional, cell-based; in short: as §2
Artemia salina = assay: Cytotoxicity in Brine shrimp assessed as nauplii mortality after 24 hrs; type: organism-based; details: in vivo
In short: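 Artemia salina eggs hatched in aerated tap water with dried yeast at 18–20 °C under illumination for 48 h, and freshly hatched nauplii were used. Compounds in DMSO (0.01–1 mg) were added to 950 µL artificial seawater containing 10–20 nauplii, with 5% final DMSO. After 24 h under illumination at room temperature, dead and surviving nauplii were counted and statistically analysed.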

Bacillus subtilis = assay: Antibacterial activity against Bacillus subtilis ATCC 6633 after 24 hrs by microbroth double dilution method; type: functional; details: ATCC 6633, 24 h; in short: as §1
Staphylococcus aureus = assay: Antibacterial activity against Staphylococcus aureus ATCC 6538 after 24 hrs by microbroth double dilution method; type: functional; details: ATCC 6538, 24 h; in short: as §1
Saccharomyces cerevisiae = assay: Antifungal activity against Saccharomyces cerevisiae ATCC 9763 after 24 hrs by microbroth double dilution method; type: functional; details: ATCC 9763, 24 h
Kocuria rhizophila = assay: Antibacterial activity against Kocuria rhizophila ATCC 9341 after 24 hrs by microbroth double dilution method; type: functional; details: ATCC 9341, 24 h; in short: as §1
K562 = assay: Cytotoxicity against human K562 cells assessed as cell survival after 72 hrs by MTT assay; type: functional, cell-based; details: K562, 72 h; in short: as §2
A549 = assay: Cytotoxicity against human A549 cells assessed as cell survival after 72 hrs by MTT assay; type: functional, cell-based; details: A549, 72 h; in short: as §2
MRC5 = assay: Cytotoxicity against human MRC5 cells assessed as cell survival after 72 hrs by MTT assay; type: cell-based; details: MRC5, 72 h; in short: as §2
Micrococcus flavus = assay: Antibacterial activity against Micrococcus flavus ATCC 10240 after 24 hrs by microbroth double dilution method; type: functional; details: ATCC 10240, 24 h; in short: as §1
Pseudomonas aeruginosa = assay: Antibacterial activity against Pseudomonas aeruginosa ATCC 9027 after 24 hrs by microbroth double dilution method; type: functional; details: ATCC 9027, 24 h; in short: as §1
Micrococcus luteus = assay: Antibacterial activity against Micrococcus luteus ATCC 4698 after 24 hrs by microbroth double dilution method; type: functional; details: ATCC 4698, 24 h; in short: as §1

Row | SMILES | MIC (Clostridium sporogenes) [µM] | MIC (Proteus hauseri) [µM] | IC50 (MDA-MB-453) [µM] | MIC (Candida albicans) [µM] | MIC (Salmonella enterica) [µM] | MIC (Aspergillus brasiliensis) [µM] | IC50 [1] [µM] | MIC (Escherichia coli) [µM] | IC50 (HeLa) [µM] | LC50 (Artemia salina) [ppm] | MIC (Bacillus subtilis) [µM] | MIC (Staphylococcus aureus) [µM] | MIC (Saccharomyces cerevisiae) [µM] | MIC (Kocuria rhizophila) [µM] | IC50 (K562) [µM] | IC50 (A549) [µM] | IC50 (MRC5) [µM] | MIC (Micrococcus flavus) [µM] | MIC (Pseudomonas aeruginosa) [µM] | MIC (Micrococcus luteus) [µM]
1 | CC(C)(C)C1=CC(=O)C=C(NCCC(=O)O)C1=O | 1250 (≈ 313 µg/mL) | 2490 (≈ 625 µg/mL) | 94.1 | 626 (≈ 157 µg/mL) | 2490 (≈ 625 µg/mL) | 2490 (≈ 626 µg/mL) | 28.4 | 1250 (≈ 313 µg/mL) | 47.1 | 833.2 | 2490 (≈ 625 µg/mL) | 625 (≈ 157 µg/mL) | 311 (≈ 78.1 µg/mL) | 2490 (≈ 625 µg/mL) | 67 | 171 | > 200 | 2490 (≈ 625 µg/mL) | 2490 (≈ 625 µg/mL) | 1250 (≈ 313 µg/mL)
2 | CC1=CCC[C@H]2[C@](C)(CC3=CC(=O)C=C(NCC(=O)O)C3=O)[C@@H](C)CC[C@]12C | 407 (≈ 157 µg/mL) | 811 (≈ 313 µg/mL) | 5.84 | 12.6 (≈ 4.86 µg/mL) | 407 (≈ 157 µg/mL) | 404 (≈ 156 µg/mL) | 17.8 | 101 (≈ 39 µg/mL) | 19.9 | 487.1 | 407 (≈ 157 µg/mL) | 101 (≈ 39 µg/mL) | 100 (≈ 38.7 µg/mL) | 811 (≈ 313 µg/mL) | 15.6 | 46.7 | 183 | 407 (≈ 157 µg/mL) | 407 (≈ 157 µg/mL) | 101 (≈ 39 µg/mL)
3 | C[C@H](NC1=CC(=O)C=C(C(C)(C)C)C1=O)C(=O)O | 2490 (≈ 626 µg/mL) | 4980 (≈ 1250 µg/mL) | 112 | 626 (≈ 157 µg/mL) | 2490 (≈ 626 µg/mL) | 1240 (≈ 312 µg/mL) | 20.1 | 1250 (≈ 313 µg/mL) | 89.1 | 393.8 | 2490 (≈ 626 µg/mL) | 1250 (≈ 313 µg/mL) | 626 (≈ 157 µg/mL) | 4980 (≈ 1250 µg/mL) | 77.6 | > 200 | > 200 | 2490 (≈ 626 µg/mL) | 2490 (≈ 626 µg/mL) | 1250 (≈ 313 µg/mL)
4 | CC(C)(C)C1=CC(=O)C=CC1=O | 475 (≈ 78 µg/mL) | 475 (≈ 78 µg/mL) | 56.8 | 122 (≈ 20 µg/mL) | 475 (≈ 78 µg/mL) | 122 (≈ 20 µg/mL) | 41.6 | 238 (≈ 39 µg/mL) | 44.1 | 27.4 | 238 (≈ 39 µg/mL) | 238 (≈ 39 µg/mL) | 238 (≈ 39 µg/mL) | 475 (≈ 78 µg/mL) | 15.5 | 47 | > 200 | 475 (≈ 78 µg/mL) | 475 (≈ 78 µg/mL) | 238 (≈ 39 µg/mL)
5 | CC(C)[C@@H](NC1=CC(=O)C=C(C(C)(C)C)C1=O)C(=O)O | 2240 (≈ 626 µg/mL) | 4480 (≈ 1250 µg/mL) | 133 | 563 (≈ 157 µg/mL) | 4480 (≈ 1250 µg/mL) | 2240 (≈ 626 µg/mL) | 24.6 | 1120 (≈ 313 µg/mL) | 96.5 | 574.9 | 2240 (≈ 626 µg/mL) | 1120 (≈ 313 µg/mL) | 563 (≈ 157 µg/mL) | 4480 (≈ 1250 µg/mL) | 57.8 | 154 | > 200 | 2240 (≈ 626 µg/mL) | 2240 (≈ 626 µg/mL) | 1120 (≈ 313 µg/mL)
6 | CC1=CCC[C@H]2[C@](C)(CC3=CC(=O)C=C(N[C@@H](C)C(=O)O)C3=O)[C@@H](C)CC[C@]12C | 195 (≈ 77.9 µg/mL) | 393 (≈ 157 µg/mL) | 14.7 | 6.13 (≈ 2.45 µg/mL) | 195 (≈ 78.1 µg/mL) | 1560 (≈ 624 µg/mL) | 10.3 | 49.1 (≈ 19.6 µg/mL) | 11.7 | 129.4 | 195 (≈ 78.1 µg/mL) | 49.1 (≈ 19.6 µg/mL) | 195 (≈ 77.9 µg/mL) | 1570 (≈ 626 µg/mL) | 15.8 | 54.3 | 157 | 195 (≈ 78.1 µg/mL) | 195 (≈ 78.1 µg/mL) | 97.7 (≈ 39.1 µg/mL)
7 | CC1=CCC[C@H]2[C@](C)(CC3=CC(=O)C(N4CCC[C@H]4C(=O)O)=CC3=O)[C@@H](C)CC[C@]12C | 369 (≈ 157 µg/mL) | 183 (≈ 77.9 µg/mL) | 60.6 | 23 (≈ 9.79 µg/mL) | 183 (≈ 77.9 µg/mL) | 735 (≈ 313 µg/mL) | 39.6 | 91.5 (≈ 39 µg/mL) | 36.2 | 706.6 | 183 (≈ 77.9 µg/mL) | 91.5 (≈ 39 µg/mL) | 45.8 (≈ 19.5 µg/mL) | 735 (≈ 313 µg/mL) | 35.4 | 49.2 | 96 | 183 (≈ 77.9 µg/mL) | 183 (≈ 77.9 µg/mL) | 91.5 (≈ 39 µg/mL)
8 | CC(C)(C)C1=CC(=O)C=C(N[C@@H](Cc2ccccc2)C(=O)O)C1=O | 1910 (≈ 626 µg/mL) | 1910 (≈ 626 µg/mL) | 68 | 480 (≈ 157 µg/mL) | 1910 (≈ 626 µg/mL) | 957 (≈ 313 µg/mL) | 67.3 | 480 (≈ 157 µg/mL) | 66.3 | 196.8 | 1910 (≈ 626 µg/mL) | 480 (≈ 157 µg/mL) | 119 (≈ 39 µg/mL) | 1910 (≈ 626 µg/mL) | 82.3 | 164 | > 200 | 1910 (≈ 626 µg/mL) | 1910 (≈ 626 µg/mL) | 480 (≈ 157 µg/mL)
